Active and inactive are the calls of the source. No cut-off for these calls is given here.
Assays:
P2Y purinoceptor 1 [1] = biological target: T1, P2Y purinoceptor 1 (Homo sapiens, UniProt P47900); experiment: Antagonist activity at human platelet P2Y1 receptor assessed as inhibition of ADP-induced increase in cytosolic calcium level by FLUO-4 staining based flow cytometric analysis; assay type: functional
In short: (§1)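 Stimulus was extracellular Ca2+ uptake on 1 μM test compound (P2X1, scaled to 20 μM β,γ-CH2-ATP as 100%, selective P2Y1 inhibitor control), or 3 μM ADP (P2Y1 antagonism; omitted for agonism).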

Plasma [2] = experiment: Drug level in rat plasma treated with P'1,P'4-di-(2 methylthio-5'-adenosine) P'1,P'4-dithio-P'2,P'3-chloromethylenetetraphosphate, sodium salt at 50 uM after 77 hrs by HPLC analysis; assay type: ADME, cell-free
In short: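 Frozen pooled heparinised rat or human plasma, thawed and warmed 5 min at 37 °C, spiked to 50 μM final compound (from 10 mM saline stock), held at 37 °C up to 77 h; heat-denatured plasma as chemical control; aliquots quenched with MeCN, ultrafiltered, dried, redissolved in pH 8.5 phosphate/EDTA; isocratic RP-HPLC, 273 nm; metabolites confirmed by reference compounds and LCMS; peak areas internally normalised.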

Platelet = experiment: Anti-aggregatory activity in human platelet rich plasma assessed as inhibition of ADP-induced platelet shape change; assay type: functional, cell-free
P2Y purinoceptor 12 [3] = biological target: T2, P2Y purinoceptor 12 (Homo sapiens, UniProt Q9H244); experiment: Antagonist activity at human platelet P2Y12 receptor assessed as inhibition of ADP-mediated decrease in intra-platelet phosphorylated VASP by flow cytometric analysis
T2 sequence (Q9H244 whole entry): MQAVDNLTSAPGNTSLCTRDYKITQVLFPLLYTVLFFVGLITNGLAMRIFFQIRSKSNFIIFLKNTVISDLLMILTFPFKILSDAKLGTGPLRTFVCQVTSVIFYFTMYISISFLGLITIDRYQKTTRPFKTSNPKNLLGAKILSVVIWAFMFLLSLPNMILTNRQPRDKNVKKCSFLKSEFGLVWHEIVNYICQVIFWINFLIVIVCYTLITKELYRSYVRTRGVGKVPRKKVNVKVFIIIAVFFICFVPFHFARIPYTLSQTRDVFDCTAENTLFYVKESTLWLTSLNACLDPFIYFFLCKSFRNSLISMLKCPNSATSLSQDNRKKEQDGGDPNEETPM

P2Y purinoceptor 1 [4] = biological target: T1, P2Y purinoceptor 1; experiment: Agonist activity at human platelet P2Y1 receptor assessed as increase in cytosolic calcium level by FLUO-4 staining based flow cytometric analysis; assay type: functional; in short: as §1
P2Y purinoceptor 12 [5] = biological target: T2, P2Y purinoceptor 12; experiment: Agonist activity at human platelet P2Y12 receptor assessed as decrease in intra-platelet phosphorylated VASP by flow cytometric analysis
[6] = biological target: T3, P2X purinoceptor 1 (Homo sapiens) (UniProt P51575); experiment: Agonist activity at human platelet P2X1 receptor assessed as increase in cytosolic calcium level at 1 uM by […] staining based flow cytometric analysis relative to beta,gamma-CH2-ATP; in short: as §1
T3 sequence (whole entry): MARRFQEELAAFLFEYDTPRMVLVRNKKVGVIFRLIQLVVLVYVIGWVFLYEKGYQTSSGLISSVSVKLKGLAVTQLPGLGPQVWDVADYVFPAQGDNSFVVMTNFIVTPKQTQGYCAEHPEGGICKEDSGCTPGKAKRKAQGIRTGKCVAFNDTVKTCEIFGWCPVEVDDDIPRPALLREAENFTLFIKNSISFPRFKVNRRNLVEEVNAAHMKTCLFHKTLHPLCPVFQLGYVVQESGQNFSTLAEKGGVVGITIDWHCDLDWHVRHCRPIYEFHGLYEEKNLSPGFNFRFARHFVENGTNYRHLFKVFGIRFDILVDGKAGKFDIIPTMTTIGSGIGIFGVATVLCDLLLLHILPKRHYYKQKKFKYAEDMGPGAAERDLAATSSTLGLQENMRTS

[7] = Anti-aggregatory activity in human platelet rich plasma assessed as inhibition of 20 uM ADP-induced platelet aggregation by optical aggregometric analysis; assay type: functional, cell-free
[8] = Anti-aggregatory activity in human platelet rich plasma assessed as inhibition of 20 uM ADP-induced platelet aggregation preincubated for 15 mins by optical aggregometric analysis; assay type: functional, cell-free
Plasma [9] = experiment: Half life in human plasma at 50 uM measured at 1 to 4 hrs; assay type: ADME, cell-free
Plasma [10] = experiment: Half life in rat plasma at 50 uM measured at 1 to 4 hrs; assay type: ADME, cell-free
[11] = Anti-aggregatory activity in human platelet rich plasma assessed as inhibition of ADP-induced platelet aggregation by optical aggregometry; assay type: functional, cell-free
Plasma [12] = experiment: Metabolic stability in rat plasma assessed as first order elimination rate constant at 50 uM measured at 1 to 4 hrs; assay type: ADME, cell-free
Plasma [13] = experiment: Metabolic stability in human plasma assessed as first order elimination rate constant at 50 uM measured at 1 to 4 hrs; assay type: ADME, cell-free

T1 sequence (P47900 whole entry): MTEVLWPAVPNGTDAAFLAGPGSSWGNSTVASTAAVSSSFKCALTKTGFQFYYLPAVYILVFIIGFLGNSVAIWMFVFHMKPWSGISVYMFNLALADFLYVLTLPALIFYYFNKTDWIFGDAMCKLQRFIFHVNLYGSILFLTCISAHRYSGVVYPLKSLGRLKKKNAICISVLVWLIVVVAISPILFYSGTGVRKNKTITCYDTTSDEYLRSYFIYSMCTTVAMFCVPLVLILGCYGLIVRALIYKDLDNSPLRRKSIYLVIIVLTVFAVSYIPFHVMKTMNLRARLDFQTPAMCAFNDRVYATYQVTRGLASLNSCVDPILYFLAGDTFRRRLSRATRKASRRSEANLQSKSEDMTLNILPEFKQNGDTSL

Compound	IC50 (P2Y purinoceptor 1 [1]) [nM]	IC50 (P2Y purinoceptor 12 [3]) [nM]	Activity (P2Y purinoceptor 1 [4])	Activity (P2Y purinoceptor 12 [5])	Activity [6] [%]	IC50 [7] [nM]	IC50 [8] [nM]	Drug metabolism (Plasma [2])	inhibition (Platelet)	t1/2 (Plasma [9]) [h]	t1/2 (Plasma [10]) [h]	IC50 [11] [nM]	Kel (Plasma [12]) [h⁻¹]	Kel (Plasma [13]) [h⁻¹]
CSc1nc(N)c2ncn([C@@H]3O[C@H](COP(O)(O)=S)[C@@H](O)[C@H]3O)c2n1	–	–	–	–	–	–	–	metabolite_detected	–	–	–	–	–	–
CSc1nc(N)c2ncn([C@@H]3O[C@H](COP(=O)(O)OP(=O)(O)C(Cl)P(=O)(O)OP(=O)(O)OC[C@H]4O[C@@H](n5cnc6c(N)nc(SC)nc65)[C@H](O)[C@@H]4O)[C@@H](O)[C@H]3O)c2n1 (some centres not stated)	29000	310	inactive	inactive	–	–	–	–	Active	–	–	–	–	–
CNc1ncnc2c1ncn2[C@@H]1O[C@H](COP(=O)(S)OP(=O)(O)C(Cl)P(=O)(O)OP(=O)(S)OC[C@H]2O[C@@H](n3cnc4c(NC)ncnc43)[C@H](O)[C@@H]2O)[C@@H](O)[C@H]1O (mixture of isomers)	1970	> 200000	inactive	inactive	0.31	–	–	–	Active	–	–	–	–	–
CCCNc1ncnc2c1ncn2[C@@H]1O[C@H](COP(=O)(S)OP(=O)(O)C(Cl)P(=O)(O)OP(=O)(S)OC[C@H]2O[C@@H](n3cnc4c(NCCC)ncnc43)[C@H](O)[C@@H]2O)[C@@H](O)[C@H]1O (mixture of isomers)	8800	156000	inactive	inactive	-0.01	–	–	–	Active	–	–	–	–	–
CSc1nc(N)c2ncn([C@@H]3O[C@H](COP(=O)(S)OP(=O)(O)OP(=O)(O)OP(=O)(S)OC[C@H]4O[C@@H](n5cnc6c(N)nc(SC)nc65)[C@H](O)[C@@H]4O)[C@@H](O)[C@H]3O)c2n1 (mixture of isomers)	160	2400	inactive	inactive	3	–	–	–	Active	–	–	–	–	–
Nc1nc(Br)nc2c1ncn2[C@@H]1O[C@H](COP(=O)(S)OP(=O)(O)C(Cl)P(=O)(O)OP(=O)(S)OC[C@H]2O[C@@H](n3cnc4c(N)nc(Br)nc43)[C@H](O)[C@@H]2O)[C@@H](O)[C@H]1O (mixture of isomers)	2240	340	inactive	inactive	1.8	6220	4520	–	Active	–	–	–	–	–
Nc1nc(I)nc2c1ncn2[C@@H]1O[C@H](COP(=O)(S)OP(=O)(O)C(Cl)P(=O)(O)OP(=O)(S)OC[C@H]2O[C@@H](n3cnc4c(N)nc(I)nc43)[C@H](O)[C@@H]2O)[C@@H](O)[C@H]1O (mixture of isomers)	2650	1350	inactive	inactive	0.69	–	–	–	Active	–	–	–	–	–
Nc1ncnc2c1ncn2[C@@H]1O[C@H](COP(=O)(S)OP(=O)(O)C(Cl)P(=O)(O)OP(=O)(S)OC[C@H]2O[C@@H](n3cnc4c(N)ncnc43)[C@H](O)[C@@H]2O)[C@@H](O)[C@H]1O (mixture of isomers)	10200	–	–	–	–	–	–	–	–	–	–	–	–	–
CSc1nc(N)c2ncn([C@@H]3O[C@H](COP(=O)([S-])OP(=O)([O-])C(Cl)P(=O)([O-])OP(=O)([S-])OC[C@H]4O[C@@H](n5cnc6c(N)nc(SC)nc65)[C@H](O)[C@@H]4O)[C@@H](O)[C@H]3O)c2n1.[Na+].[Na+].[Na+].[Na+] (single isomer, unassigned; diastereomer 1)	–	–	–	–	–	–	–	–	–	71	100.5	76	0.0069	0.00976
CSc1nc(N)c2ncn([C@@H]3O[C@H](COP(=O)([S-])OP(=O)([O-])C(Cl)P(=O)([O-])OP(=O)([S-])OC[C@H]4O[C@@H](n5cnc6c(N)nc(SC)nc65)[C@H](O)[C@@H]4O)[C@@H](O)[C@H]3O)c2n1.[Na+].[Na+].[Na+].[Na+] (single isomer, unassigned; diastereomer 2)	–	–	–	–	–	–	–	–	–	40.6	5.06	83	0.137	0.0171
CSc1nc(N)c2ncn([C@@H]3O[C@H](COP(=O)([S-])OP(=O)([O-])C(Cl)P(=O)([O-])OP(=O)([S-])OC[C@H]4O[C@@H](n5cnc6c(N)nc(SC)nc65)[C@H](O)[C@@H]4O)[C@@H](O)[C@H]3O)c2n1.[Na+].[Na+].[Na+].[Na+] (single isomer, unassigned; diastereomer 3)	–	–	–	–	–	–	–	–	–	31.9	5.4	64	0.128	0.0217
CSc1nc(N)c2ncn([C@@H]3O[C@H](COP(=O)([S-])OP(=O)([O-])C(Cl)P(=O)([O-])OP(=O)([S-])OC[C@H]4O[C@@H](n5cnc6c(N)nc(SC)nc65)[C@H](O)[C@@H]4O)[C@@H](O)[C@H]3O)c2n1.[Na+].[Na+].[Na+].[Na+] (single isomer, unassigned; diastereomer 4)	–	–	–	–	–	–	–	–	–	16.4	1.37	110	0.508	0.0424

More lines, main results first:

IC50 (P2Y purinoceptor 1 [1]) [nM]	IC50 (P2Y purinoceptor 12 [3]) [nM]	Activity (P2Y purinoceptor 1 [4])	Activity (P2Y purinoceptor 12 [5])	Activity [6] [%]	IC50 [7] [nM]	IC50 [8] [nM]	Compound	Drug metabolism (Plasma [2])	inhibition (Platelet)	t1/2 (Plasma [9]) [h]	t1/2 (Plasma [10]) [h]	IC50 [11] [nM]	Kel (Plasma [12]) [h⁻¹]	Kel (Plasma [13]) [h⁻¹]
2250	–	–	–	–	–	–	CNc1ncnc2c1ncn2[C@H]1C[C@H](OP(=O)(O)O)[C@@H](COP(=O)(O)O)O1	–	–	–	–	–	–	–
4900	1400	inactive	inactive	48	–	–	CSc1nc(N)c2ncn([C@@H]3O[C@H](COP(=O)(O)OP(=O)(O)OP(=O)(O)OP(=O)(O)OC[C@H]4O[C@@H](n5cnc6c(N)nc(SC)nc65)[C@H](O)[C@@H]4O)[C@@H](O)[C@H]3O)c2n1	–	Active	–	–	–	–	–
360	730	inactive	inactive	92	–	–	CNc1nc(SC)nc2c1ncn2[C@@H]1O[C@H](COP(=O)(S)OP(=O)(O)C(Cl)P(=O)(O)OP(=O)(S)OC[C@H]2O[C@@H](n3cnc4c(NC)nc(SC)nc43)[C@H](O)[C@@H]2O)[C@@H](O)[C@H]1O (some centres not stated)	–	Active	–	–	–	–	–
6300	1020	inactive	inactive	31	–	–	CCCSc1nc(N)c2ncn([C@@H]3O[C@H](COP(=O)(S)OP(=O)(O)C(Cl)P(=O)(O)OP(=O)(S)OC[C@H]4O[C@@H](n5cnc6c(N)nc(SCCC)nc65)[C@H](O)[C@@H]4O)[C@@H](O)[C@H]3O)c2n1 (mixture of isomers)	–	Active	–	–	–	–	–
4210	3100	inactive	inactive	4.7	–	–	CCCCCSc1nc(N)c2ncn([C@@H]3O[C@H](COP(=O)(S)OP(=O)(O)C(Cl)P(=O)(O)OP(=O)(S)OC[C@H]4O[C@@H](n5cnc6c(N)nc(SCCCCC)nc65)[C@H](O)[C@@H]4O)[C@@H](O)[C@H]3O)c2n1 (mixture of isomers)	–	Active	–	–	–	–	–
5200	210	inactive	inactive	4.7	–	–	Nc1nc(SCCC(F)(F)F)nc2c1ncn2[C@@H]1O[C@H](COP(=O)(S)OP(=O)(O)C(Cl)P(=O)(O)OP(=O)(S)OC[C@H]2O[C@@H](n3cnc4c(N)nc(SCCC(F)(F)F)nc43)[C@H](O)[C@@H]2O)[C@@H](O)[C@H]1O (mixture of isomers)	–	Active	–	–	–	–	–
1020	1120	inactive	inactive	3.3	–	–	CSc1nc(N)c2ncn([C@@H]3O[C@H](COP(=O)(S)OP(=O)(O)C(Cl)(Cl)P(=O)(O)OP(=O)(S)OC[C@H]4O[C@@H](n5cnc6c(N)nc(SC)nc65)[C@H](O)[C@@H]4O)[C@@H](O)[C@H]3O)c2n1 (mixture of isomers)	–	Active	–	–	–	–	–
7370	9300	inactive	inactive	0.07	–	–	Nc1nc(Cl)nc2c1ncn2[C@@H]1O[C@H](COP(=O)(S)OP(=O)(O)C(Cl)P(=O)(O)OP(=O)(S)OC[C@H]2O[C@@H](n3cnc4c(N)nc(Cl)nc43)[C@H](O)[C@@H]2O)[C@@H](O)[C@H]1O (mixture of isomers)	–	Active	–	–	–	–	–

From ChEMBL document CHEMBL3745686 (Eur J Med Chem, 2016)
